The source of these data is ChEMBL document CHEMBL1135333, “Long-chain aminoalcohol and diamine derivatives induce apoptosis through a caspase-3 dependent pathway” (Bioorg Med Chem Lett, 2002).

Bounds are passed on as bounds.

The test system of one assay is Jurkat. The assay is described as follows: Inhibitory concentration required for 50% apoptosis induction was evaluated using jurkat cells (T-lymphoma cells); NA means not active. It is filed as functional, cell-based, Homo sapiens.
Conditions: not given; call rule not given here
The gist of the method: (§1)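 Jurkat T-lymphoma cells exposed 24 h to rising concentrations (0.1–100 μM). Ethanol-fixed cells then RNase-digested and stained with propidium iodide. Flow-cytometric cell-cycle analysis scored the hypodiploid (sub-G0/G1) fraction as apoptotic cells with fragmented DNA. IC50 taken from these concentration–response series.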
Regarding `CCCCCCCCCCCCCCC(=O)NC(CCCCCCCCCCCCCC)COC(=O)CCCCCC` (stereo not given), the half-inhibitory concentration (IC50) entry was “Not Active”.
Turning to `CCCCCCCCCCCCCCC(COC(=O)CCCCCC)NC(=O)CCCCCC` (stereo not given), the IC50 entry was “Not Active”.
As for `CCCCCCCCCCCCCCC(N)CNCC(=O)OCC` (stereo not given), the concentration for half-maximal inhibition (IC50) entry was “Not Active”.
For the compound `CCCCCCCCCCCCCCC(CN(CC)CC)NCCCCC(=O)O` (stereo not given), the IC50 result is “Not Active”.
As to `CCCCCCCCCCCCCCC(=O)NC(CCCCCCCCCCCCCC)COC(=O)CCCCCCCCCCCCCC` (stereo not given), the IC50 entry is on record as “Not Active”.

The subject of the next assay is Jurkat. The assay is described as follows: Inhibitory concentration required for 50% apoptosis induction was evaluated using jurkat cells (T-lymphoma cells). It is filed as functional, cell-based. The note with it: Homo sapiens. The method in brief: as §1
Regarding `CCCCCCCCCCCCCCC(N)CN(CC)CC` (stereo not given), the IC50 amounted to 7 µM.
Consider `CCCCCCCCCCCCCCC(N)CN` (stereo not given), for which the IC50 came to 55 µM. Against the preceding compound, the IC50 is about 7.9-fold higher.
On to `CCCCCCCCCCCCCCC(COCc1ccccc1)NC(=O)CCC(=O)O` (stereo not given), for which the half-maximal inhibitory concentration (IC50) turned out to be 30 µM.
Compound `CCCCCCCCCCCCCCC(CN(CC(=O)OCC)CC(=O)OCC)NC(=O)OC(C)(C)C` (stereo not given) came in with a half-inhibitory concentration (IC50) of more than 60 µM.
Regarding `CCCCCCCCCCCCCCC(CO)NC(=O)OC(C)(C)C` (stereo not given), the midpoint of inhibition, the IC50, lay at 28 µM.
Take `CCCCCCCCCCCCCCC(COCc1ccccc1)NCC` (stereo not given): the IC50 worked out at 6 µM.
`CCCCCCCCCCCCCCC(N)COCc1ccccc1` (stereo not given) gave a half-inhibitory concentration (IC50) of 3 µM.
Compound `CCCCCCCCCCCCCCC(O)CNCc1ccccc1` (stereo not given) gave an IC50 of 27 µM.
In the case of `CCCCCCCCCCCCCCC(COCc1ccccc1)NC(=O)CCCC(=O)O` (stereo not given), the half-inhibitory concentration (IC50) is more than 50 µM.
Still for that read-out and setting: then `CCCCCCCCCCCCCCC(CN)NC(=O)OC(C)(C)C` (stereo not given), with 6 µM.
Take `CCCCCCCCCCCCCCC(CO)NCC` (stereo not given): 6 µM corresponded to half-maximal inhibition (IC50). In other words, the single-digit micromolar range.
`CCCCCCCCCCCCCCC(CO)NC(=O)CCCC(=O)O` (stereo not given) had an IC50 of 24 µM. Compared with the last compound, the IC50 is about 4-fold higher.
As for `CCCCCCCCCCCCCCC(N)CN(CC(=O)OCC)CC(=O)OCC` (stereo not given), the IC50 is 32 µM.
On to `CCCCCCCCCCCCCCC(CO)N(CC)CC` (stereo not given), for which it took 1 µM to reach half-maximal inhibition (IC50).
Still for that read-out and setting: then `CCCCCCCCCCCCCCC(CN(CC)CC)NC(=O)OC(C)(C)C` (stereo not given), with 21 µM; and `CCCCCCCCCCCCCCC(CNCCCCC(=O)O)NC(=O)OC(C)(C)C` (stereo not given), with 18 µM.
The compound `CCCCCCCCCCCCCCC(N)CO` (stereo not given) registered a concentration for half-maximal inhibition (IC50) of 7 µM. This IC50 is about 2.6-fold lower than that of the compound before.
For `CCCCCCCCCCCCCCC(COCc1ccccc1)N(CC)CC` (stereo not given), half-maximal inhibition (IC50) was put at 20 µM.
With `CCCCCCCCCCCCCCC(O)CNC1CCCCC1` (stereo not given), inhibition was half-maximal at 6 µM (IC50).
The compound `CCCCCCCCCCCCCCC(CNCC(=O)OCC)NC(=O)OC(C)(C)C` (stereo not given) registered an IC50 of 28 µM. This IC50 is about 4.7-fold higher than that of the compound before.
On the same count and under the same terms, then `CCCCCCCCCCCCCCC(CNCC)NC(=O)OC(C)(C)C` (stereo not given), with 6 µM.
`CCCCCCCCCCCCCCC(COCc1ccccc1)NCC(=O)O` (stereo not given) returned a concentration for half-maximal inhibition (IC50) of 3 µM.
As to `CCCCCCCCCCCCCCC(CO)NCCCCCC` (stereo not given), 6 µM corresponded to half-maximal inhibition (IC50).
Turning to `CCCCCCCCCCCCCCC(N)CNCCCCC(=O)O` (stereo not given), the IC50 is 55 µM.
The compound `CCCCCCCCCCCCCCC(N)CNCC(=O)O` (stereo not given) came in with an IC50 of 31 µM.
